# Experiments:
# Rattus norvegicus [1] = assay: Toxicity in non-iron-overloaded Sprague-Dawley rat assessed as survival at 384 umol/kg/day, po after 10 days by non-renal perfusion protocol; assay type: organism-based; conditions: in vivo, 240 h
# Method in brief: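 Non-iron-loaded male Sprague–Dawley rats (250–300 g) were fasted overnight and gavaged po once daily for 10 days at 384 µmol/kg/day. They were fed about 3 h postdose with 5 h food access, then fasted again. Survival was followed over the exposure. Euthanasia was 24 h after the last dose, with extensive tissue histopathology.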
# Heart [2] = assay: Biodistribution in Sprague-Dawley rat heart assessed per gram tissue wet weight at 300 umol/kg, po after 2 hrs; assay type: ADME, organism-based; conditions: in vivo
# Method in brief: (§1)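 Male Sprague–Dawley rats (250–350 g) got one 300 µmol/kg dose, po or sc. Vehicle was water or the monosodium salt (free acid plus 1 equiv NaOH). Three rats per time point were euthanized by CO2 at 1, 2 or 4 h. Plasma came from citrated cardiac blood; liver, kidney, heart and pancreas were removed. Drug levels were measured by HPLC with UV detection at 310 nm against linear calibration curves (detection limit 0.25 µM).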
# Pancreas [3] = assay: Biodistribution in Sprague-Dawley rat pancreas assessed per gram tissue wet weight at 300 umol/kg, po after 2 hrs; assay type: ADME, organism-based; conditions: in vivo; method in brief: as §1
# Rattus norvegicus [4] = assay: Iron-clearing efficiency in non-iron-overloaded Sprague-Dawley rat at 300 umol/kg, po after 24 hrs relative to control; assay type: functional
# Method in brief: (§2)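 Male Sprague–Dawley rats (400–450 g), not iron-loaded and bile duct-cannulated, got one dose of 50, 150 or 300 µmol/kg po, or 300 µmol/kg sc. Vehicle was water or the monosodium salt. Bile was collected every 3 h for 24 h and urine at 24 h. Iron was measured by atomic absorption. Efficiency was treated minus control iron excretion, divided by theoretical output (2:1 ligand:iron), as a percent; mean ± SEM.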
# Liver [5] = assay: Biodistribution in Sprague-Dawley rat liver assessed per gram tissue wet weight at 300 umol/kg, po after 4 hrs; assay type: ADME, organism-based; conditions: in vivo; method in brief: as §1
# Plasma [6] = assay: Biodistribution in Sprague-Dawley rat plasma at 300 umol/kg, sc after 2 hrs; assay type: ADME, organism-based; conditions: in vivo
# Heart [7] = assay: Biodistribution in Sprague-Dawley rat heart assessed per gram tissue wet weight at 300 umol/kg, po after 1 hr; assay type: ADME, organism-based; conditions: in vivo; method in brief: as §1
# Liver [8] = assay: Biodistribution in Sprague-Dawley rat liver assessed per gram tissue wet weight at 300 umol/kg, sc after 4 hrs; assay type: ADME, organism-based; conditions: in vivo
# Pancreas [9] = assay: Biodistribution in Sprague-Dawley rat pancreas assessed per gram tissue wet weight at 300 umol/kg, sc after 1 hr; assay type: ADME, organism-based; conditions: in vivo
# Kidney [10] = assay: Biodistribution in Sprague-Dawley rat kidney assessed per gram tissue wet weight at 300 umol/kg, sc after 1 hr; assay type: ADME, organism-based; conditions: in vivo
# Heart [11] = assay: Biodistribution in Sprague-Dawley rat heart assessed per gram tissue wet weight at 300 umol/kg, sc after 2 hrs; assay type: ADME, organism-based; conditions: in vivo
# Pancreas [12] = assay: Biodistribution in Sprague-Dawley rat pancreas assessed per gram tissue wet weight at 300 umol/kg, sc after 4 hrs; assay type: ADME, organism-based; conditions: in vivo
# Rattus norvegicus [13] = assay: Iron-clearing efficiency in non-iron-overloaded Sprague-Dawley rat at 150 umol/kg, po after 24 hrs relative to control; assay type: functional; method in brief: as §2
# Pancreas [14] = assay: Biodistribution in Sprague-Dawley rat pancreas assessed per gram tissue wet weight at 300 umol/kg, po after 1 hr; assay type: ADME, organism-based; conditions: in vivo; method in brief: as §1
# Sapajus apella [15] = assay: Iron-clearing efficiency in iron-overloaded Cebus apella at 150 umol/kg, sc after 2 days relative to control; assay type: functional
# Method in brief: (§3)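 Monkeys (Cebus apella, 3.5–4 kg) were iron-loaded to about 500 mg Fe/kg with iv iron dextran and rested at least 60 days. They then got one 150 µmol/kg dose, po or sc. Feces and urine were collected every 24 h from 4 days before to 5 days after dosing, and iron was measured by flame atomic absorption. Efficiency was the 2-day post-drug iron minus the 4-day pre-drug baseline, divided by theoretical output (2:1 ligand:iron); mean ± SEM.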
# Rattus norvegicus [16] = assay: Iron-clearing efficiency in non-iron-overloaded Sprague-Dawley rat at 50 umol/kg, po after 24 hrs relative to control; assay type: functional; method in brief: as §2
# Heart [17] = assay: Biodistribution in Sprague-Dawley rat heart assessed per gram tissue wet weight at 300 umol/kg, sc after 1 hr; assay type: ADME, organism-based; conditions: in vivo
# Kidney [18] = assay: Biodistribution in Sprague-Dawley rat kidney assessed per gram tissue wet weight at 300 umol/kg, sc after 4 hrs; assay type: ADME, organism-based; conditions: in vivo
# Plasma [19] = assay: Biodistribution in Sprague-Dawley rat plasma at 300 umol/kg, po after 1 hr; assay type: ADME, organism-based; conditions: in vivo; method in brief: as §1
# Liver [20] = assay: Biodistribution in Sprague-Dawley rat liver assessed per gram tissue wet weight at 300 umol/kg, sc after 1 hr; assay type: ADME, organism-based; conditions: in vivo
# Sapajus apella [21] = assay: Iron-clearing efficiency in iron-overloaded Cebus apella at 150 umol/kg, po after 2 days relative to control; assay type: functional; method in brief: as §3
# Pancreas [22] = assay: Biodistribution in Sprague-Dawley rat pancreas assessed per gram tissue wet weight at 300 umol/kg, sc after 2 hrs; assay type: ADME, organism-based; conditions: in vivo
# Liver [23] = assay: Biodistribution in Sprague-Dawley rat liver assessed per gram tissue wet weight at 300 umol/kg, po after 1 hr; assay type: ADME, organism-based; conditions: in vivo; method in brief: as §1
# Rattus norvegicus [24] = assay: Iron-clearing efficiency in non-iron-overloaded Sprague-Dawley rat at 300 umol/kg, sc after 24 hrs relative to control; assay type: functional; method in brief: as §2
# Liver [25] = assay: Biodistribution in Sprague-Dawley rat liver assessed per gram tissue wet weight at 300 umol/kg, po after 2 hrs; assay type: ADME, organism-based; conditions: in vivo; method in brief: as §1
# Heart [26] = assay: Biodistribution in Sprague-Dawley rat heart assessed per gram tissue wet weight at 300 umol/kg, sc after 4 hrs; assay type: ADME, organism-based; conditions: in vivo
# Plasma [27] = assay: Biodistribution in Sprague-Dawley rat plasma at 300 umol/kg, po after 2 hrs; assay type: ADME, organism-based; conditions: in vivo; method in brief: as §1
# Rattus norvegicus [28] = assay: Iron-clearing efficiency in non-iron-overloaded Sprague-Dawley rat bile assessed as iron excretion at 50 umol/kg, po; assay type: functional; method in brief: as §2
# Kidney [29] = assay: Biodistribution in Sprague-Dawley rat kidney assessed per gram tissue wet weight at 300 umol/kg, sc after 2 hrs; assay type: ADME, organism-based; conditions: in vivo
# Rattus norvegicus [30] = assay: Toxicity in non-iron-overloaded Sprague-Dawley rat assessed as survival at 63.3 umol/kg/day, po after 30 days by non-renal perfusion protocol; conditions: in vivo, 720 h
# Rattus norvegicus [31] = assay: Iron-clearing efficiency in non-iron-overloaded Sprague-Dawley rat bile assessed as iron excretion at 150 umol/kg, po; assay type: functional; method in brief: as §2
# Kidney [32] = assay: Biodistribution in Sprague-Dawley rat kidney assessed per gram tissue wet weight at 300 umol/kg, po after 1 hr; assay type: ADME, organism-based; conditions: in vivo; method in brief: as §1
# Plasma [33] = assay: Biodistribution in Sprague-Dawley rat plasma at 300 umol/kg, po after 4 hrs; assay type: ADME, organism-based; conditions: in vivo; method in brief: as §1
# Plasma [34] = assay: Biodistribution in Sprague-Dawley rat plasma at 300 umol/kg, sc after 1 hr; assay type: ADME, organism-based; conditions: in vivo
# Rattus norvegicus [35] = assay: Nephrotoxicity in Sprague-Dawley rat assessed as heavy vacuolized renal tubules at […] for 7 days by renal perfusion studies; assay type: toxicity, organism-based; conditions: in vivo, 168 h, in the assay text read “237 umol/kg” for “273 umol/kg”
# Method in brief: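 Male Sprague–Dawley rats (200–250 g), fasted overnight, got 237 µmol/kg/dose po twice daily (474 µmol/kg/day) for 7 days and were fed about 3 h post-drug. Untreated age-matched rats were controls. One day post-drug, under pentobarbital, kidneys were perfusion-fixed with glutaraldehyde in Tyrode's buffer and embedded in TAAB. 500 nm sections were stained with toluidine blue and examined by light microscopy at 400×.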
# Kidney [36] = assay: Biodistribution in Sprague-Dawley rat kidney assessed per gram tissue wet weight at 300 umol/kg, po after 4 hrs; assay type: ADME, organism-based; conditions: in vivo; method in brief: as §1
# Liver [37] = assay: Biodistribution in Sprague-Dawley rat liver assessed per gram tissue wet weight at 300 umol/kg, sc after 2 hrs; assay type: ADME, organism-based; conditions: in vivo
# Rattus norvegicus [38] = assay: Iron-clearing efficiency in non-iron-overloaded Sprague-Dawley rat bile assessed as iron excretion at 300 umol/kg, po; assay type: functional; method in brief: as §2
# Kidney [39] = assay: Biodistribution in Sprague-Dawley rat kidney assessed per gram tissue wet weight at 300 umol/kg, po after 2 hrs; assay type: ADME, organism-based; conditions: in vivo; method in brief: as §1
# Plasma [40] = assay: Biodistribution in Sprague-Dawley rat plasma at 300 umol/kg, sc after 4 hrs; assay type: ADME, organism-based; conditions: in vivo
structure (smiles),measurement,setting,value
COCCOCCOCCOc1ccc(C2=N[C@@](C)(C(=O)O)CS2)c(O)c1,Activity,Rattus norvegicus [1],Non-toxic
same,Drug uptake,Heart [2],9 nmol/g
same,Drug uptake,Pancreas [3],9 nmol/g
same,Activity,Rattus norvegicus [4],5.5%
same,Drug uptake,Liver [5],35 nmol/g
same,Drug uptake,Plasma [6],16 nmol/g
same,Drug uptake,Heart [7],17 nmol/g
same,Drug uptake,Liver [8],67 nmol/g
same,Drug uptake,Pancreas [9],30 nmol/g
same,Drug uptake,Kidney [10],252 nmol/g
same,Drug uptake,Heart [11],9 nmol/g
same,Drug uptake,Pancreas [12],13 nmol/g
same,Activity,Rattus norvegicus [13],11.2%
same,Drug uptake,Pancreas [14],25 nmol/g
same,Activity,Sapajus apella [15],30.4%
same,Activity,Rattus norvegicus [16],21.7%
same,Drug uptake,Heart [17],35 nmol/g
same,Drug uptake,Kidney [18],34 nmol/g
same,Drug uptake,Plasma [19],64 nmol/g
same,Drug uptake,Liver [20],339 nmol/g
same,Activity,Sapajus apella [21],25.4%
same,Drug uptake,Pancreas [22],30 nmol/g
same,Drug uptake,Liver [23],159 nmol/g
same,Activity,Rattus norvegicus [24],8.7%
same,Drug uptake,Liver [25],144 nmol/g
same,Drug uptake,Heart [26],5 nmol/g
same,Drug uptake,Plasma [27],32 nmol/g
same,Activity,Rattus norvegicus [28],>95%
same,Drug uptake,Kidney [29],41 nmol/g
same,Activity,Rattus norvegicus [30],Non-toxic
same,Activity,Rattus norvegicus [31],>95%
same,Drug uptake,Kidney [32],114 nmol/g
same,Drug uptake,Plasma [33],2 nmol/g
same,Drug uptake,Plasma [34],140 nmol/g
same,Activity,Rattus norvegicus [35],Non-toxic
same,Drug uptake,Kidney [36],10 nmol/g
same,Drug uptake,Liver [37],132 nmol/g
same,Activity,Rattus norvegicus [38],>95%
same,Drug uptake,Kidney [39],69 nmol/g
same,Drug uptake,Plasma [40],5 nmol/g

# Source: ChEMBL document CHEMBL1157468, “Design, synthesis, and testing of non-nephrotoxic desazadesferrithiocin polyether analogues” (J Med Chem, 2008)
